Results reported in publication PMC8525972 (mAbs, 2021).

Tests used:
[1] = tested on: human IgG; assay: Fluorescence polarization mix-and-read assay, human IgG titration; assay type: binding; settings: 50 nM probe, human IgG 0 to 2.5 g/L
In short: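 Fluorescein-labelled probes (Fc-III peptide, protein G, peptide-H) at 50 nM mixed with human IgG at 0–2.5 g/L in PBS. Polarisation read immediately at Ex 485/Em 535 nm. mP is (I∥ − I⊥)/(I∥ + I⊥) × 1000. Curves fitted with a 4-parameter logistic.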

[2] = tested on: human IgG; assay: Fluorescence intensity mix-and-read assay, human IgG titration; assay type: binding
In short: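 Human IgG (0–2.5 g/L) diluted in PBS and mixed 1:1 with fluorescein-Ahx-labelled Fc-III peptide probe in PBS; probe tested at 25–500 nM, and at 50 nM and 2000 nM for linear quantitation. Plate read immediately, intensity at Ex 485/Em 535 nm. Normalised intensity is the fold change over probe alone without IgG.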

[3] = Fluorescence intensity of probe with hydroxypropyl-β-cyclodextrin; assay type: physicochemical; settings: 50 nM probe; increasing HP-β-cyclodextrin
[4] = tested on: polyclonal human IgG; assay: Fluorescence polarization, human IgG in CHO cell culture fluid; assay type: binding; settings: 100 nM probe in CHO-CCF
[5] = tested on: polyclonal human IgG; assay: Fluorescence intensity, human IgG in CHO cell culture fluid; assay type: binding
In short: (§1)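 CHO-S cells grown in CD CHO medium with 4 mM L-glutamine to 3.31 × 10^6 cells/mL at 96.1% viability. Fluid clarified by 8000×g for 30 min, then 0.2 µm filtration. Antibody spiked into this fluid and mixed 1:1 with 100 nM Fc-III probe in PBS; read immediately at Ex 485/Em 535 nm. Detection limit is signal above blank + 3 StdDev of blank.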

[6] = biological target: adalimumab biosimilar IgG1 (Homo sapiens, UniProt P01857); assay: Fluorescence intensity, adalimumab biosimilar in CHO cell culture fluid; assay type: binding
In short: as §1

[7] = tested on: murine-IgG1; assay: Fluorescence intensity, murine IgG1 in CHO cell culture fluid; assay type: binding
In short: as §1

[8] = tested on: IgG; settings: cited from earlier work
[9] = tested on: human IgG; settings: ref [40],[41]; cited from earlier work
[10] = tested on: murine IgG1; settings: ref [41]; cited from earlier work
[11] = tested on: human-IgG; assay: SpA competition with Fc-III probe/human IgG mixture, fluorescence intensity; assay type: binding; settings: IgG 0.005 g/L (30 nM), Fc-III probe 50 nM, 120 min
In short: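 Unlabelled SpA serially diluted in PBS and added at 0.02 nM–1 µM final to human IgG (33 nM, 0.005 g/L) plus Fc-III probe (50 nM). PBS alone served as negative control. Incubated 120 min for equilibration, then fluorescence intensity read at Ex 485/Em 535 nm.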

[12] = tested on: IgG; settings: ref [16],[17]; cited from earlier work

Chain of adalimumab biosimilar IgG1 (P01857 1-330 isoform P01857-1, other chains not shown): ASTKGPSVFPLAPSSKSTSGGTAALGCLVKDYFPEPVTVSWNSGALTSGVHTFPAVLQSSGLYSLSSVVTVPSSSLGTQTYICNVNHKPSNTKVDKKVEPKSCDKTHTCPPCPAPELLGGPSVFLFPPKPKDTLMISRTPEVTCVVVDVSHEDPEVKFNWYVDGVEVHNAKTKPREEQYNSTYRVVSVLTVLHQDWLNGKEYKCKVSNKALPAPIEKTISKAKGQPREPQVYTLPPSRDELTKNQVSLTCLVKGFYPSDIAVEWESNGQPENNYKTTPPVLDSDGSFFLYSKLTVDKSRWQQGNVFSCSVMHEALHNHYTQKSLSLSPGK

**Q.** For “Fluorescein-Ahx-DCAWHLGELVWCT-NH2 (disulfide) [Fc-III probe]”, which “Polarization dynamic range, difference between bound and free probe (Δ mP)” value ([1]; 96-well plate, Ex 485 nm/Em 535 nm) is on record?
**A.** 260 mP

**Q.** What about the “Lowest IgG concentration required to produce half-maximal response” value ([1]; fluorescence polarization) of the same substance?
**A.** 0.001 g/L

**Q.** What about the “Fold increase in fluorescence intensity at lowest IgG concentration” value ([2]; 25 nM probe, 0.00025 g/L IgG) of the same substance?
**A.** 1.16 fold

**Q.** What about the “Linear quantitation range (IgG concentration)” value ([2]; 2000 nM Fc-III probe, listed as fluorescein labeled Fc-III) of the same substance?
**A.** 0.025 to 0.1 g/L

**Q.** And the “Fluorescence intensity increase on addition of HPβCD” value [3]?
**A.** 2.1 fold

**Q.** What about the “Polarization changes, human IgG versus adalimumab biosimilar” value [4] of the same substance?
**A.** nearly identical fluorescence polarization changes

**Q.** What about the Fluorescence intensity increase ([5]; 100 nM probe in CHO-CCF, 2.5 g/L human IgG) of the same substance?
**A.** ~ 1.8 fold

**Q.** What about the “Limit of detection compared with HPLC or ELISA” value ([5]; IgG in CHO-CCF) of the same substance?
**A.** comparable to those of HPLC or ELISA

**Q.** And the “Limit of detection by fluorescence intensity” value ([5]; human IgG, 100 nM probe in CHO-CCF, signal > blank intensity + 3StdDev of blank)?
**A.** 0.00025 g/L

**Q.** And the Fluorescence intensity increase ([6]; 100 nM probe in CHO-CCF, 2.5 g/L adalimumab (IgG1 mAb))?
**A.** ~ 1.8 fold

**Q.** What about the “Adalimumab biosimilar detected down to” value ([6]; CHO cell culture fluid, fluorescence intensity) of the same substance?
**A.** 100 ng/mL

**Q.** And the Detection limit ([7]; murine IgG1, 100 nM probe in CHO-CCF)?
**A.** 0.1 g/L

**Q.** What about the “Detection limit for murine IgG1 relative to human IgG” value ([7]; murine IgG1 versus human IgG) of the same substance?
**A.** 1000 times

**Q.** And the “Binding affinity for IgG, Fc-III versus SpG” value [8]?
**A.** comparable binding affinity for IgG

**Q.** What about the “Binding of human IgG (subtypes 1–4) to Fc-III relative to pure IgG1” value [9] of the same substance?
**A.** binds Fc-III less well than pure IgG1

**Q.** What about the “Binding to murine IgG1” value [10] of the same substance?
**A.** binds relatively poorly

**Q.** Which results are given for “SpA: unlabeled Staphylococcal protein A, competitor binding to the same location on Fc as Fc-III”?
**A.** Fluorescence intensity of Fc-III/IgG mixture with 500 nM SpA ([11]; 500 nM SpA): fell to that of free Fc-III probe; Effect of unlabeled SpA on emission intensity of IgG/Fc-III probe mixture ([11]; SpA 0.02 nM to 1 µM in PBS): markedly diminished

**Q.** For “fluorescein-labeled protein A (SpA): fluorescein-labeled protein A, literature comparison”, which “IgG binding-induced fluorescence enhancement of fluorescein-labeled protein A” value [12] is on record?
**A.** IgG binding-induced fluorescence enhancement
